Measured values collected from several papers.
Lines come from different studies, so protocols differ.
Target: Tyrosine-protein kinase CSK (CSK, Homo sapiens, UniProt P41240)

With `Cc1ccc(-n2nc(C(C)(C)C)cc2NC(=O)Nc2ccc(-n3c(N)c(C(N)=O)c4nc5ccccc5nc43)cc2)cc1` the remaining binding was 0.9% (cell-free assay; competition with immobilised ligand; 1 µM).
With `COc1cnc(Nc2cccc(S(N)(=O)=O)c2)nc1N1CCN(c2ccccc2)C(=O)C1` the remaining binding was 100% (binding; competition with immobilised ligand; 1 µM).
`O=C(c1ccc(Nc2ncc(Cl)c(-c3ccc(Cl)s3)n2)cc1)N1CCC(N2CCCC2)CC1` gave a remaining binding of 75% (binding; competition with immobilised ligand; 1 µM).
For `C[C@@H]1CCN(c2nccc(-c3cnn4ncccc34)n2)C1`, the remaining binding was 89% (binding; 1 µM).
`N#Cc1ccc(Nc2ccc3[nH]c(=O)[nH]c3c2)c(Cl)c1` has a remaining binding of 89% (cell-free assay; competition with immobilised ligand; 1 µM).
With `c1cncc(-c2cccc(Nc3nccc(NC4CCCCC4)n3)c2)c1` the remaining binding was 88% (binding; competition with immobilised ligand; 10 µM).
The remaining binding of `O=C(c1ccc(Nc2nccc(-c3cc4ccccc4s3)n2)cc1)N1CCC(N2CCCC2)CC1` is reported as 100% (binding; competition with immobilised ligand; 1 µM).
For `CS(=O)(=O)c1cc(C2(NC(=O)c3cncc4c3cnn4-c3ccc(F)cc3)CC2)ccn1`, the remaining binding was 95% (cell-free assay; competition with immobilised ligand; 1 µM).
`FC(F)(F)Oc1cccc(-c2cnc3ccc(-c4ccncc4)nn23)c1` has a remaining binding of 86% (cell-free assay; competition with immobilised ligand; 5 µM).
With `COc1ncc2cc3ccccc3nc2c1C#N` the remaining binding was 100% (cell-free assay; competition with immobilised ligand; 5 µM).
With `CN(C)c1ncc(F)c(-c2cnn3ncccc23)n1` the remaining binding was 98% (binding; 1 µM).
The remaining binding of `O=C(NCC1CCOCC1)c1n[nH]cc1NC(=O)c1c(F)cccc1F` is reported as 98% (binding; competition with immobilised ligand; 1 µM).
The remaining binding of `CN(CCCC(F)(F)F)c1nccc(-c2cnn3ncccc23)n1` is reported as 91% (binding; 1 µM).
`CC(=O)C1=C(C)N(c2cccc(C(F)(F)F)c2)C(=O)N[C@@H]1c1ccc(C#N)nc1` has a remaining binding of 90% (cell-free assay; competition with immobilised ligand; 1 µM).
For `CN(C)c1nccc(-c2cnn3ncccc23)n1`, the remaining binding was 68% (binding; 1 µM).
With `O=C1CCc2cc(Nc3cc(OC4CCOCC4)c([N+](=O)[O-])cc3Cl)ccc2N1` the remaining binding was 98% (cell-free assay; competition with immobilised ligand; 1 µM).
With `COc1ccnn2ncc(-c3ccnc(N(C)C)n3)c12` the remaining binding was 96% (binding; 1 µM).
The remaining binding of `CCc1ccccc1C(=O)Nc1n[nH]c2c(C)c(F)c(C3C(C#N)=C(C)N(C)C(C)=C3C#N)cc12` is reported as 98% (cell-free assay; competition with immobilised ligand; 1 µM).
With `N[C@@H]1CCN(c2nccc(-c3cnn4ncccc34)n2)C1` the remaining binding was 94% (binding; 1 µM).
The remaining binding of `CN1CCN(c2cnc3c(C4CCN(C(=O)c5ccc(OC(F)(F)F)cc5N)CC4)ncnc3c2)CC1` is reported as 100% (cell-free assay; competition with immobilised ligand; 1 µM).
For `O=C(NCCCN1CCOCC1)c1ccc(Nc2nccc(-c3cc4ccccc4s3)n2)cc1`, the remaining binding was 90% (binding; competition with immobilised ligand; 1 µM).
